Measurements reported in paper PMC7191207 (Heliyon, 2020).
Read-outs that look alike come from different tables or passages of the source.

What was measured:
[1] = assay type: in vivo, human; conditions: oral 800 mg daily
Method in brief: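 Plasma from patients on oral 800 mg daily for at least one week, excluding combined TKI therapy; blood centrifuged at 3000 rpm, plasma stored at -20 °C. Free fraction by rapid equilibrium dialysis (8000 Da cut-off) against PBS at 37 °C, 250 rpm, 6 h, in technical duplicates. Quantified by C18 HPLC with positive-ESI MRM, erlotinib internal standard, calibration 5–1000 ng/mL.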

[2] = Stability tests of QC samples in pooled human plasma; assay type: physicochemical; conditions: for degradation of QC samples: QC low, medium and high
Method in brief: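 QC samples (12, 120, 900 ng/mL) spiked into pooled human plasma in triplicate, then held at bench top, in the autosampler, or 1 month at -80 °C. Extraction: diethyl ether liquid-liquid, dried under nitrogen at 37 °C, reconstituted in mobile phase. Analysis: C18 LC-MS/MS with positive ESI MRM (438.3/357.2) against a 1/x2-weighted calibration (5–1000 ng/mL). Accuracy = measured/nominal × 100%.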

[3] = Calculated hepatic extraction ratio; conditions: low (<0.3)
albumin = conditions: mainly bound to albumin; cited from earlier work
renal cancer patients = renal cancer patients in clinical trials, up; cited from earlier work

Cc1ccc(Nc2nccc(N(C)c3ccc4c(C)n(C)nc4c3)n2)cc1S(N)(=O)=O [pazopanib, Pazopanib]
free drug concentration ([1]; 17 patients' plasma samples, mean ± standard deviation): 5.84 ± 3.02 ng/mL
Plasma free drug concentration (Median ± Interquartile range) ([1]; patients with low albumin level (<40 g/L) (n = 7)): 6.49 ± 3.65 ng/mL
Plasma free drug concentration (Median ± Interquartile range) ([1]; patients with normal albumin level (n = 8)): 4.88 ± 2.71 ng/mL
Plasma free drug concentration (Median ± Interquartile range) ([1]; patients with very low albumin level (<30 g/L) (n = 2)): 3.44 ± 1.32 ng/mL
degradation of QC samples ([2]; 1 month of storage at -80 °C): No significant degradation
Stability, Accuracy (%) from nominal concentration ([2]; Autosampler: extracted samples stored for 14 h at room temperature, 12 ppb): 96.45%
Stability, Accuracy (%) from nominal concentration ([2]; Autosampler: extracted samples stored for 14 h at room temperature, 120 ppb): 96.56%
Stability, Accuracy (%) from nominal concentration ([2]; Autosampler: extracted samples stored for 14 h at room temperature, 900 ppb): 96.02%
Stability, Accuracy (%) from nominal concentration ([2]; Bench Top: plasma samples stored at room temperature for 8h, 12 ppb): 113.11%
Stability, Accuracy (%) from nominal concentration ([2]; Bench Top: plasma samples stored at room temperature for 8h, 120 ppb): 93.21%
Stability, Accuracy (%) from nominal concentration ([2]; Bench Top: plasma samples stored at room temperature for 8h, 900 ppb): 97.02%
Stability, Accuracy (%) from nominal concentration ([2]; Freeze Thaw: three freeze thaw cycles, 12 ppb): 93.79%
Stability, Accuracy (%) from nominal concentration ([2]; Freeze Thaw: three freeze thaw cycles, 120 ppb): 93.50%
Stability, Accuracy (%) from nominal concentration ([2]; Freeze Thaw: three freeze thaw cycles, 900 ppb): 100.49%
Stability, Accuracy (%) from nominal concentration ([2]; Long Term: stored at -80 °C for 1 month, 12 ppb): 100.58%
Stability, Accuracy (%) from nominal concentration ([2]; Long Term: stored at -80 °C for 1 month, 120 ppb): 113.89%
Stability, Accuracy (%) from nominal concentration ([2]; Long Term: stored at -80 °C for 1 month, 900 ppb): 114.23%
degradation of QC samples ([2]; auto sampler conditions): No significant degradation
degradation of QC samples ([2]; bench top conditions): No significant degradation
degradation of QC samples ([2]; three freeze-thaw cycles): did not result in significant degradation
calculated hepatic extraction ratio [3]: 0.00346
plasma protein binding (albumin): > 99.9%
proportion of patients with increases in serum transaminases and bilirubin (renal cancer patients): 40–50%
